Sampled rows, rich in hits. Any-hit rate of the full collection: about 2.3%.
Fam108B inh – blocks mouse Fam108B hydrolase in RBBP9 counter-screen; recombinant Fam108B, FP-Rh probe fluorescence polarization; inhibition, % at 9.51 µM; 0.33% of 300,000 active;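 active means inhibition above the screen mean inhibition plus 3 SD, computed separately per campaign, cut at about 18% in these data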;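 further: inhibitors lower polarization as less probe binds the enzyme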
RBBP9 inhibitor – inhibitors of human serine hydrolase RBBP9. inhibition, % at 7.94 µM. AID 1515. O75884. 0.2% of 220,000 active. recombinant RBBP9, FP-Rh probe fluorescence polarization;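 active means inhibition above the campaign mean of all tested compounds plus 3 SD, cut at about 14% in these data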
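System: RBBP9 protein / Buffer or medium: Tris/NaCl buffer pH 8.0 with 0.1% Pluronic / Probe or stimulus: Serine-hydrolase probe FP-Rh, 375 nM pre-mixing / Dosing: 7.94 µM single dose, 0.794% DMSO / Times: enzyme-compound preincubation 30 min, then probe labeling 45 min, 25 °C / Technique: fluorescence polarization (mP), excitation 525 nm, emission 598 nm / Replication: singlicate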
PRMT1 inh – PRMT1 (human) inhibition, primary screen; Q99873; recombinant PRMT1, activity-based probe fluorescence polarization; inhibition, % at 2.79 µM; 1.3% of 370,000 active;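 active means inhibition above about 21% made by adding two undisclosed values, limit read from the data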
Target sequence (Q99873 whole entry, looked up): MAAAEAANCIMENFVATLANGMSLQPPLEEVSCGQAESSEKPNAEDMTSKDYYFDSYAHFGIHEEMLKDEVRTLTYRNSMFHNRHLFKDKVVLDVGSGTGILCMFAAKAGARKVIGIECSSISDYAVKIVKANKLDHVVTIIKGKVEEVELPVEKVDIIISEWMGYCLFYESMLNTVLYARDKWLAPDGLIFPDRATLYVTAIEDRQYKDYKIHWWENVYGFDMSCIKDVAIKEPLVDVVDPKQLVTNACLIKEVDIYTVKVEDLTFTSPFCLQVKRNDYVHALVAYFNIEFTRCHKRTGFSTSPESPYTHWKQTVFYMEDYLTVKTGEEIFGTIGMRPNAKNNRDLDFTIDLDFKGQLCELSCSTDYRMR
PME-1 inh – blocks human protein phosphatase methylesterase 1. recombinant PME-1, FP-Rh probe fluorescence polarization. inhibition, % at 5.9 µM. 0.53% of 320,000 active;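 active means inhibition above the campaign mean of all compounds plus 3 SD, cut at about 26% in these data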;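 further: competitive labeling of PME-1 active site by serine hydrolase directed probe; inhibitors block probe labeling so polarization falls and inhibition rises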
Target sequence (Q9Y570 whole entry, looked up): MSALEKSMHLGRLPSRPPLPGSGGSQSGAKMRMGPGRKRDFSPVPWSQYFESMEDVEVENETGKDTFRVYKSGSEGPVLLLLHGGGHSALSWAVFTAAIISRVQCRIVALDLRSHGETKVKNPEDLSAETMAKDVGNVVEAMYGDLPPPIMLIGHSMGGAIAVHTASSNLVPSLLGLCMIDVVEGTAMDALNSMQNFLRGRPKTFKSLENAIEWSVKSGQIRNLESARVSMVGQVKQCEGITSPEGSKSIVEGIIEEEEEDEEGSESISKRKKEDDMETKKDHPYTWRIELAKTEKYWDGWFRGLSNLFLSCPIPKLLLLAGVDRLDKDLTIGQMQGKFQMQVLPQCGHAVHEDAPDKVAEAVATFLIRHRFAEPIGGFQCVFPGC
PAD4 FP inh – inhibitors of human PAD4 | recombinant PAD4, RCA probe fluorescence polarization | Q9UM07 | 0.41% of 330,000 active | inhibition, % at 6.36 µM;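 active means percent inhibition above a cutoff equal to the mean of all tested compounds plus 3 SD, cut at about 15% in these data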
GSTO1 counter – GSTO1 inhibition, counter-screen for RBBP9 inhibitors; recombinant GSTO1, activity-based probe fluorescence polarization; P78417; 1.1% of 300,000 active; inhibition, % at 5.96 µM;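 active means inhibition above the campaign mean inhibition plus 3 SD, cut at about 35% in these data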
PRMT1 confirm – confirmation of human PRMT1 inhibitors; recombinant His-PRMT1, activity-based probe fluorescence polarization; AID 687036; inhibition, % at 2.79 µM; shares compounds with PRMT1 inh; 42% of 3,300 active;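 active means mean inhibition across replicates above the hit cutoff derived for the earlier primary screen, cut at about 22% in these data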
Large screens that a line does not name were inactive (follow-up assays come after a bar, where shown).

CC(C)(C)OC(=O)N[C@@H](Cc1ccccc1)c1nnc(S(=O)(=O)Cc2ccccc2)o1	PRMT1 inh 54 | PRMT1 confirm inactive
N#C/C(=C\c1ccccc1)C(=O)NNS(=O)(=O)c1cccc([N+](=O)[O-])c1	PRMT1 inh 43 (no result: Fam108B inh, RBBP9 inhibitor, PME-1 inh, GSTO1 counter) | PRMT1 confirm inactive
CC(C)Sc1nc(SCC(=O)NCc2ccco2)c2c3c(sc2n1)COC(C)(C)C3	PRMT1 inh 31 | PRMT1 confirm inactive
CCOC(=O)N1C(=O)C[C@](Sc2ccc(OC)cc2)(C(=O)N(C)C)[C@H]1c1ccc(OC)cc1	PRMT1 inh 46 (no result: Fam108B inh, RBBP9 inhibitor, PME-1 inh, PAD4 FP inh, GSTO1 counter) | PRMT1 confirm 37
O=C(Nc1ccccc1F)c1cc(-c2ccco2)nc2ccccc12	none (no result: RBBP9 inhibitor)
CN1CCN(c2nc(C#N)cc(-c3ccccc3)n2)CC1	none
O=S1(=O)CC(N2CC=CC2)CN1Cc1cn(Cc2cccc(Cl)c2)nn1 (stereo not drawn)	none (no result: Fam108B inh, RBBP9 inhibitor, PME-1 inh, PAD4 FP inh, GSTO1 counter)
O=C(N/N=C/C=C/c1ccco1)c1cccnc1	PRMT1 inh 39 | PRMT1 confirm inactive
COc1ccccc1-n1ccnc(SCC(=O)NCc2ccccc2Cl)c1=O	none (no result: RBBP9 inhibitor)
Cc1ccc(-c2cc(-c3ccc(Cl)cc3)c(C#N)c(N)n2)o1	PRMT1 inh 42 | PRMT1 confirm 63
CN1CCN(Cc2c(O)ccc3occ(C(=O)c4ccccc4)c23)CC1	none
COc1cc(C)c(N(C(C)=O)c2ccccc2)c(C)c1	none
COc1ccc(C2=NS(=O)(=O)N(C)C(C(=O)Nc3ccc(F)cc3F)=C2)cc1	PRMT1 inh 85 (no result: RBBP9 inhibitor) | PRMT1 confirm inactive
COc1ccc(N2C(=O)CC(Sc3nnnn3-c3ccc(F)cc3)C2=O)cc1 (stereo not drawn)	PRMT1 inh 51 | PRMT1 confirm 64
COc1ccc(NC(=O)Nc2ccc(OCc3ccccc3)cc2)cn1	PRMT1 inh 26 (no result: Fam108B inh, RBBP9 inhibitor, PME-1 inh, PAD4 FP inh, GSTO1 counter) | PRMT1 confirm inactive
CC1CC2=C(NC(=S)NC2c2ccc(F)cc2)/C(=C/c2ccc(F)cc2)C1 (stereo not drawn)	PRMT1 inh 49 | PRMT1 confirm 22
Cc1ccc(Cl)cc1N1CCN(C(CC(C)C)c2nnnn2CC2CCCO2)CC1 (stereo not drawn)	none
Cc1ccc(S(=O)(=O)/N=S(/c2ccccc2)C(C)C)cc1 (stereo not drawn)	PRMT1 inh 35 | PRMT1 confirm 70
Nc1cccc2cc(S(=O)(=O)O)ccc12	PRMT1 inh 34 (no result: Fam108B inh, RBBP9 inhibitor, PME-1 inh, PAD4 FP inh, GSTO1 counter) | PRMT1 confirm inactive
CCOc1ccc(NC(=S)N(CCc2c(C)[nH]c3ccc(C)cc23)Cc2cccnc2)cc1	none
CCc1ccc(NC(=O)CCCn2nc(CC)n3c(cc4occc43)c2=O)cc1	none (no result: RBBP9 inhibitor)
CCOC(=O)c1ccc(NC(=S)N2CCN(CCNC3=CC(=O)CC(C)(C)C3)CC2)cc1	none
COc1ccc(/C=C2\SC(=S)N(CC3CCCO3)C2=O)cc1 (stereo not drawn)	none
O=C1CC(Sc2nnnn2-c2ccccc2)C(=O)N1c1cccc(Cl)c1 (stereo not drawn)	PRMT1 inh 74 | PRMT1 confirm 79
Cc1ccc(C(=O)OCC(=O)c2c[nH]c3ccccc23)cc1	none
CCOc1ccc(C(c2c(NC(=O)c3ccccc3)sc(C)c2C)N2CCN(CCO)CC2)cc1 (stereo not drawn)	none
CCOC(=O)c1c(S(=O)(=O)N2CCN(C)CC2)c(C)n(C)c1C	none (no result: RBBP9 inhibitor)
COc1ccc(CN2C(=O)c3cccnc3C2=O)cc1S(=O)(=O)NCc1ccc(C)o1	PRMT1 inh 41 (no result: RBBP9 inhibitor) | PRMT1 confirm inactive
C[C@H]1C=C(C(=O)NCc2nc3ccccc3[nH]2)O[C@@H](OCCCCO)C1	PRMT1 inh 41 (no result: RBBP9 inhibitor) | PRMT1 confirm inactive
CCN(CC)c1ccc(C2Nc3cccc4cccc(c34)N2)cc1	none (no result: RBBP9 inhibitor)
CCc1nc2ccc(C(=O)Nc3ccc(C(N)=O)cc3)cn2c1N(CCC(C)C)CCN(C)C	none (no result: Fam108B inh, RBBP9 inhibitor, PME-1 inh, PAD4 FP inh, GSTO1 counter)
Cc1cc(C)cc(C(=O)NCCC(=O)N2CCC3(CC2)NCCc2[nH]cnc23)c1	none (no result: RBBP9 inhibitor)
NNC(=O)CSc1c(-c2ccccc2)c2cc(Cl)ccc2[nH]c1=O	none (no result: Fam108B inh, RBBP9 inhibitor, PME-1 inh, PAD4 FP inh, GSTO1 counter)
Cn1cc(CN2CCCC(C(=O)c3cc(F)ccc3F)C2)c2ccccc21 (stereo not drawn)	none
CN(CCc1ccccn1)C1CC(=O)N(c2ccc(Cl)cc2)C1=O (stereo not drawn)	PRMT1 inh 80 | PRMT1 confirm inactive
COc1ccc(S[C@]2(C(=O)N3CCOCC3)CC(=O)N(C(=O)c3ccccc3)[C@@H]2c2ccc(OC)cc2)cc1	PRMT1 inh 80 (no result: Fam108B inh, RBBP9 inhibitor, PME-1 inh, PAD4 FP inh, GSTO1 counter) | PRMT1 confirm 77
Cc1cccc(/C=N/NC(=O)C(C)Nc2cccc3ccccc23)n1 (stereo not drawn)	PRMT1 inh 26 | PRMT1 confirm inactive
O=C1c2ccccc2C(=O)c2cc(N3CCCCC3)ccc21	none (no result: Fam108B inh, RBBP9 inhibitor, PME-1 inh, PAD4 FP inh, GSTO1 counter)
CCSc1nc2sc3c(c2c(=O)[nH]1)CC(C)(CC)OC3 (stereo not drawn)	none
O=c1oc2c(O)cccc2cc1-c1nc2ccccc2[nH]1	PRMT1 inh 60 (no result: Fam108B inh, RBBP9 inhibitor, PME-1 inh, PAD4 FP inh, GSTO1 counter) | PRMT1 confirm 50
O=C1C2C3C=CC(CNS(=O)(=O)c4ccccc4)(O3)C2C(=O)N1c1ccc(Cl)cc1 (stereo not drawn)	PRMT1 inh 80 | PRMT1 confirm 69
CC(=O)NC1=NC(=O)/C(=C/c2cc(C)n(-c3ccc(NC(C)=O)cc3)c2C)S1	PRMT1 inh 32 | PRMT1 confirm inactive
Cc1ccc(CN(C)C(=O)c2ccccc2Oc2ccccc2)o1	PRMT1 inh 34 | PRMT1 confirm inactive
COc1cc(/C=C/c2[nH]c(=O)[nH]c(=O)c2[N+](=O)[O-])cc(OC)c1O	none (no result: Fam108B inh, RBBP9 inhibitor, PME-1 inh, PAD4 FP inh, GSTO1 counter)
O=C(O)C1C2C=CC(O2)C1C(=O)NCc1ccccc1Br (stereo not drawn)	PRMT1 inh 30 | PRMT1 confirm inactive
CCN(CC)c1ccc(/C=N/N2CCOCC2)c(O)c1	none
Cc1cc2ncn(C3CC(=O)N(Cc4ccccc4)C3=O)c2cc1C (stereo not drawn)	none
Cc1ccccc1NS(=O)(=O)c1cc(OCC(N)=O)c(C)cc1Cl	none
CCCNC(=O)COC(=O)c1ccccc1C(=O)c1ccc(Cl)c([N+](=O)[O-])c1	none
CC(=O)Oc1ccc(N2C(=O)C3C4C=CC(CO)(O4)C3C2=O)cc1 (stereo not drawn)	PRMT1 inh 85 | PRMT1 confirm 79
CCN(CC)NC(=O)Nc1ccccc1	none
Cc1ccc(/C(C#N)=C\c2ccc(N3CCOCC3)o2)cc1	PRMT1 inh 27 | PRMT1 confirm inactive
COc1ccc(Cl)cc1NC(=O)CSc1nnc(C)c(=O)n1N	none (no result: RBBP9 inhibitor)
CCCC(=O)Nc1ccc(N2CCN(C(=O)CCC)CC2)cc1	none
Cc1ccccc1CS(=O)(=O)c1nnc([C@H](Cc2ccccc2)NC(=O)OC(C)(C)C)o1	PRMT1 inh 38 | PRMT1 confirm 26
Nc1nnc(CC(=O)N/N=C/c2cccc([N+](=O)[O-])c2)s1	none
COc1ccc(S[C@]2(C(=O)N3CCN(C(C)=O)CC3)CC(=O)N(C(=O)c3ccccc3)[C@@H]2c2ccc(OC)cc2)cc1	PRMT1 inh 83 (no result: Fam108B inh, RBBP9 inhibitor, PME-1 inh, PAD4 FP inh, GSTO1 counter) | PRMT1 confirm 82
O=C(O)C1Nc2c(C(F)(F)F)ccc(Cl)c2C2C=CCC12 (stereo not drawn)	PRMT1 inh 33 (no result: RBBP9 inhibitor) | PRMT1 confirm 28
